# High-throughput results (PubChem BioAssay)
# Most compounds without a hit are left out; they make up all but 2.5% or so of the library.
# SIAE primary: human SIAE inhibition, primary screen. SIAE FP-Rh probe binding, fluorescence polarization. 370,000 tested, 0.69% active. inhibition, % at 9.66 µM;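 active means inhibition above a cutoff: mean of compounds within the control limits plus 3 SD of those, cut at about 17% in these data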;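 further: 0% = plate median of compound wells and 100% = probe without SIAE protein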
# TCR CD3 inh: blocks the human TCR-CD3 interaction. TAMRA-labeled TCR probe fluorescence, biochemical. inhibition, % at 9.4 µM. 360,000 tested, 0.37% active. AID 651800; in the data active means inhibition above about 19%;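 further: recombinant mutant TCR 2C K166C tagged with TAMRA read by polarization; 0% = receptor in buffer alone and 100% = receptor with positive control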
# ABHD4 inh: inhibits mouse alpha/beta hydrolase domain 4; purified mABHD4, FP-Rh probe fluorescence polarization; 370,000 tested, 0.54% active; inhibition, % at 8.92 µM;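 active means inhibition exceeding the mean over every tested compound plus 3 SD, cut at about 30% in these data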;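 further: 0% = plate median of compound wells and 100% = S159A mutant with DMSO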
#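 Test system: mABHD4 protein; Read-out basis: % inhibition; Incubation: 45 min + 60 min at 25 °C; Repeats: single replicate; Technique: fluorescence polarization with parallel and perpendicular emission, 525/598 nm; Compound: 8.92 µM, single dose; Benchmarks: full inhibition S159A mutant plus DMSO, zero as sample-well median.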
# PRMT1 FP inh: blocks human protein arginine methyltransferase 1 | Q99873 | recombinant PRMT1, activity-based probe fluorescence polarization | inhibition, % at 2.79 µM | 370,000 tested, 1.3% active | AID 652257;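 active means inhibition above about 21% made by adding two undisclosed values, limit read from the data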
# HTRA1 inhibitor: inhibitors of human serine peptidase HTRA1; 340,000 tested, 0.5% active; AID 504803; Q92743; recombinant HTRA1, FP-rhodamine activity-based probe, fluorescence polarization; inhibition, % at 5.96 µM; in the data active means inhibition above about 36%;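 further: 0% = enzyme with DMSO and 100% = wells lacking enzyme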
# Target sequence (Q92743 whole entry, looked up): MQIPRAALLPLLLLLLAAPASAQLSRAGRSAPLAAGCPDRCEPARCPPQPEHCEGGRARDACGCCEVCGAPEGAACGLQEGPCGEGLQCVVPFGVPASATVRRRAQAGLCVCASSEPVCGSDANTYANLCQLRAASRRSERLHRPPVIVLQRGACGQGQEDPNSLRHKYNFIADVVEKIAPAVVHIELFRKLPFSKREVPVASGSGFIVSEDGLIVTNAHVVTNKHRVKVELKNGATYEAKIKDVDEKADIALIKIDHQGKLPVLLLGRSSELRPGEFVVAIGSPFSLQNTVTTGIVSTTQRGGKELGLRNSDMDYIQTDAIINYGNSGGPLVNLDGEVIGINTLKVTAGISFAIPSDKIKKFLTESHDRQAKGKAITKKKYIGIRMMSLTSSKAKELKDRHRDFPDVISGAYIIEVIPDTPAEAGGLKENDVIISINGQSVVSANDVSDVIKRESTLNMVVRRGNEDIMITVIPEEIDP
# PRMT1 inh conf: PRMT1 (human) inhibition, FP confirmation; shares compounds with PRMT1 FP inh; recombinant His-PRMT1, activity-based probe fluorescence polarization; inhibition, % at 2.79 µM; 3,300 tested, 42% active; AID 687036;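 active means mean inhibition across replicates above the hit cutoff derived for the earlier primary screen, cut at about 22% in these data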
# Starred values were filed as active, the others as inactive; / = not tested or not shown.
SMILES,SIAE primary,TCR CD3 inh,ABHD4 inh,PRMT1 FP inh,HTRA1 inhibitor,PRMT1 inh conf
COc1cc(/C=C2\SC(c3ccc(C)cc3)=NC2=O)cc(OC)c1OC,/,/,/,/,1,/
CCc1nc(SCC(=O)Nc2ccc(N(C)C)cc2)c2ccccc2n1,4,1,8,13,5,/
Oc1ccc(Cl)cc1C=Nc1ccc2c3c(cccc13)CC2,-1,15,20,39*,21,13
Cc1ccc(C(C)C)c(OCc2ccc(C(=O)N/N=C/c3ccc(C(=O)O)cc3)cc2)c1,-107,7,-26,-3,-17,/
CC(=O)Nc1ccc2ccccc2c1,/,/,/,/,8,/
CCN=C1SC(CC(=O)Nc2ccc(C(F)(F)F)cc2)C(=O)N1CC (stereo unspecified),-6,-1,-2,-1,1,/
COc1cc(C(=O)N/N=C/c2ccc(OC)c(CN3CCN(c4ccc(F)cc4)CC3)c2)ccc1O,7,5,-7,-1,-7,/
CC(C)Oc1ccc(Br)cc1/C=N\NC(N)=S,10,8,-13,39*,-8,11
CCOC(=O)N1CCC(NC(=O)C2CCN(C(=O)N3CC(C)Oc4ccc(C)cc43)CC2)CC1 (stereo unspecified),-8,4,-5,-2,1,/
COc1cc(C(c2nnnn2C(C)(C)C)N2CCN(c3nc4ccccc4s3)CC2)ccc1O (stereo unspecified),-4,1,1,44*,-3,31*
S=c1[nH]nc(-c2cc(-c3ccco3)[nH]n2)n1-c1cccc2ccccc12,2,0,13,36*,-6,33*
CCOc1ccc(C(=O)CCC(=O)Nc2ncccc2O)cc1,7,-5,8,6,-6,/
CC(/C=C1\N=C(SCc2ccccc2)SC1=O)=C\c1ccccc1,-22,-16,4,11,-15,/
CCCC[n+]1c(C)sc2cc(OC)ccc21,4,1,4,30*,-5,6
O=C(/C=C/c1ccco1)N(Cc1ccc(Cl)cc1)C1CCS(=O)(=O)C1 (stereo unspecified),-1,-4,-1,28*,4,2
CCOC(=O)C1=C(C)N=c2s/c(=C\c3ccc(OCC(=O)O)cc3)c(=O)n2C1c1ccccc1 (stereo unspecified),-17,4,-36,34*,-24,9
COc1cc(C)c(NC(=O)C(=S)NCCc2ccccc2)cc1C,-7,6,1,31*,-7,38*
COc1ccc(Nc2nc(-c3ccccc3)nc3ccccc23)cc1,1,-5,-7,-3,-29,/
Cc1cc(OCC(=O)NNC(=O)CCc2ccccc2)ccc1Br,5,5,6,-1,-6,/
CCCNC(=O)C[C@@H]1C[C@@H]2c3cc(NS(=O)(=O)c4ccc(OC)cc4)ccc3O[C@@H]2[C@@H](CO)O1,16,-2,0,-2,-6,/
CCOC(=O)c1c(-c2ccccc2)csc1NC(=O)/C(C#N)=C/c1ccc(OC)c(OC)c1,0,4,-5,-2,-9,/
COc1ccccc1CNC(=O)c1ccc2nc(C)c(N(C)Cc3ccc(NC(C)=O)cc3)n2c1,-2,-5,-4,-1,/,/
COC(=O)[C@@]1(Cc2ccccc2)[C@H]2C(=O)N(C)C(=O)[C@H]2[C@H]2CN=C(SCC(=O)c3ccccc3)N21,-1,3,1,45*,-1,33*
O=c1c2ccccc2nc(N2CCN(c3ccccc3)CC2)n1Cc1ccccc1,2,8,-9,74*,-12,3
CCCCCC[N+](C)(C)CCSSCC[N+](C)(C)CCCCCC,-2,9,7,91*,0,56*
SMILES,SIAE primary,TCR CD3 inh,ABHD4 inh,PRMT1 FP inh,HTRA1 inhibitor,PRMT1 inh conf
Cc1ccc(S(=O)(=O)c2cc(OC(=O)c3ccco3)ccc2OC(=O)c2ccco2)cc1,-4,0,-11,4,12,/
COc1ccc(S(=O)(=O)NCc2cccnc2)cc1NC(=O)c1ccccc1C,-28,5,16,48*,8,6
N#C[C@@H]1N[C@H](CO)[C@@H]1c1ccccc1,-2,/,3,4,/,/
CCC(=O)N1CCN(c2ccccc2NC(=O)COc2cc(C)ccc2C(C)C)CC1,2,-1,14,112*,-28,-4
O=c1[nH]c2ccc(Cl)cc2c(-c2ccccc2)c1SC(=S)N1CCCCC1,-16,-11,-4,44*,-47,24*
O=C(/C=C/c1ccco1)Nc1cc(Cl)ccc1C(=O)O,-9,2,-8,25*,-11,9
CC(=O)OC12CCCN(C1)/C(=C/c1cccc(N(C)C)c1)C2 (stereo unspecified),-1,/,-1,1,/,/
COc1cccc(Cn2cnc(-c3ccccc3OC)c2-c2ccco2)c1,-6,-6,1,32*,/,5
N#CC(C#N)=C/C=C(\Nc1ccc(Cl)cc1)c1ccc(Cl)cc1,2,-9,3,0,-6,/
O=C(CCCSc1ccc(Cl)cc1)Nc1cc(S(=O)(=O)N2CCOCC2)ccc1O,-8,-3,10,49*,-5,22*
CCOC(=O)C1Nc2ccc(C(=O)O)cc2C2C=CCC12 (stereo unspecified),-3,8,25,30*,25,38*
O=C(O)c1cccc(S(=O)(=O)Nc2ccccc2Oc2ccccc2)c1,-2,-1,-10,4,6,/
Cc1[nH]n(-c2ccccc2)c(=S)c1C=NCCCN=Cc1c(C)[nH]n(-c2ccccc2)c1=S,12,4,6,81*,4,44*
Cc1ccc(C(C(=O)NC(C)(C)C)N(Cc2ccccc2)C(=O)c2snc(C(N)=O)c2N)o1 (stereo unspecified),3,-12,-1,-2,-8,/
O=C(N[C@@H](Cc1cccnc1)C(=O)N1CCC[C@H]1C(=O)NC1CCCC1)C1CCCC1,6,-2,-2,-2,/,/
COc1ccccc1OCC(=O)N/N=C/c1cccc2cccnc12,-4,-11,-1,-1,0,/
COC(=O)c1c(N)sc(C(=O)NCCc2ccccc2)c1C,3,1,1,26*,3,30*
CCOC(=O)CCNC(=O)N1CCCC(N2CCN(c3ccc(OC)cc3)CC2)C1 (stereo unspecified),4,-1,1,-3,4,/
CN(Cc1ccc(OC(F)F)cc1)C(=O)c1ccc2c(=O)n3c(nc2c1)CCC3,-3,4,-4,-2,-2,/
CCCC(=O)OCCNc1cc(Sc2nc3ccccc3[nH]2)c2nonc2c1[N+](=O)[O-],10,0,17,67*,0,73*
C=CCNC(=O)C1(c2ccccc2)CC1(Cl)Cl (stereo unspecified),6,6,1,1,5,/
CC(=O)Nc1ccc(SCC(=O)NCC2(N3CCCCC3)CCCCC2)cc1,-1,-4,1,41*,-1,37*
O=C(NCc1cccnc1)c1ccc2c(c1)N(Cc1ccccc1)CCS2,2,1,3,29*,4,7
Cc1cc(C)c(S(C)(=O)=O)c(Oc2cccc(C(F)(F)F)c2)n1,1,-1,-4,0,-11,/
COc1ccc2c3c(ccc2c1)C(=O)/C(=C/O)CC3,6,5,27,30*,38*,24*
CC(=O)Nc1ccc(C2=NNC(=Nc3ccc(S(=O)(=O)N4CCOCC4)cc3)SC2)cc1,-25,-7,-30,60*,1,86*
